Screening results: PubChem BioAssay, Sanford-Burnham Center for Chemical Genomics
bIAP act – bovine intestinal alkaline phosphatase activators, primary screen, biochemical, bovine IAP, CDP-star luminescence; alkaline phosphatase, intestinal [Bos taurus]; purified bovine IAP, 30 min; hits give high values; fold of DMSO-control signal, blank-subtracted; activation factor at 20 µM; hit rate 0.17% among 200,000; AID 1016, 2008;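 active = activation factor of 2 or more at 20 µM, a signal rise over negative controls twice the positive control's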
hIAP act – human IAP activators, primary screen, biochemical, luminescence, uHTS; Intestinal-type alkaline phosphatase (Homo sapiens), P09923; activation factor at 10 µM; purified human IAP, CDP-Star luminescence, 30 min; hits give high values; 1 = vehicle-only enzyme, 0 = enzyme-free background; hit rate 0.16% among 330,000;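 active = activation factor of the enzyme at least 2-fold when tested at 20 µM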
Target sequence (P09923 whole entry, looked up): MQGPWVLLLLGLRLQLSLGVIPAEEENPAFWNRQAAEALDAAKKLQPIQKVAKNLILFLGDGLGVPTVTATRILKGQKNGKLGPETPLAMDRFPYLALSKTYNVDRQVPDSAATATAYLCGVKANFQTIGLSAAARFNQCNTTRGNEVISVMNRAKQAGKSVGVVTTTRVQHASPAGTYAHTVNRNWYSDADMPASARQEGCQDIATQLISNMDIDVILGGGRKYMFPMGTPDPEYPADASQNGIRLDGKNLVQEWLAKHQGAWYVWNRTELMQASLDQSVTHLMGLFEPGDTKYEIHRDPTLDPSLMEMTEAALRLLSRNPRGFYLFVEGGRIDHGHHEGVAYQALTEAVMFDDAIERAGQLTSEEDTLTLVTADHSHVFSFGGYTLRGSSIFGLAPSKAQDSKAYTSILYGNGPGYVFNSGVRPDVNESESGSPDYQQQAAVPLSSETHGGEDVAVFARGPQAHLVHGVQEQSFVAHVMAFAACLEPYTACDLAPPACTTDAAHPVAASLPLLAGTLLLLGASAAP
mIAP block – inhibitors of mouse IAP, primary screen, biochemical, luminescence, uHTS; purified mouse IAP, CDP-Star luminescence, 30 min; inhibition, % at 10 µM; hit rate 0.2% among 330,000; AID 2806, 2010;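 active = inhibition of at least 40% at 10 µM in the primary screen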;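 also: plate controls were DMSO with enzyme for no effect and no enzyme wells for full effect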
hIAP block – human IAP inhibitors, primary screen, biochemical, luminescence, uHTS | Intestinal-type alkaline phosphatase (Homo sapiens), P09923 | purified IAP, CDP-Star luminescence, 30 min | inhibition, % at 10 µM | hit rate 0.12% among 330,000;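 active = inhibition reaching a set limit with compound at 10 µM in the primary screen, cut at about 35% in these data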;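 also: plate controls were DMSO wells with enzyme for no effect and no-enzyme buffer wells for full effect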
mIAP activ – activators of mouse IAP, primary screen, biochemical, luminescence, uHTS. activation factor at 10 µM. muIAP, CDP-Star luminescence, 30 min; hits give high values; 1 = vehicle-only enzyme signal, 0 = enzyme-free wells. hit rate 0.24% among 330,000. intestinal alkaline phosphatase [Mus musculus];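 active = activation factor of at least 2 at 20 µM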
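Assay system: mouse IAP enzyme; Reagent: CDP-Star chemiluminescent phosphatase substrate; Compound: DMSO-dissolved test compounds; Incubation: 30 min, room temperature; Technique: luminescence from enzymatic CDP-Star hydrolysis; Controls: DMSO-only wells and no-enzyme negative control.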
bIAP inhibitor – bovine intestinal alkaline phosphatase inhibitors, primary screen, selectivity assay for TNAP inhibitor project, biochemical, bovine IAP, CDP-star luminescence. alkaline phosphatase, intestinal [Bos taurus]. purified bovine IAP, 30 min. inhibition, % at 20 µM. 190,000 tested, under 10 active. AID 1019, 2008;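 active = over 50% inhibition of intestinal alkaline phosphatase at 20 µM in the single-dose screen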
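Incubation: 30 min reaction at room temperature / Material: purified bovine intestinal alkaline phosphatase (IAP) enzyme / Input: enzyme at 1/65,000,000 dilution / Dosing: 20 µM single dose / Signal: CDP-star luminescence signal / Reagent: CDP-star chemiluminescent phosphatase substrate, 30 µM final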
hIAP act conf – human IAP activators, confirmation, biochemical, luminescence, single concentration, uHTS hits | shares compounds with hIAP act | hit rate 10% among 880 | activation (%Activity, negative = activation), % at 8.3 µM | purified IAP, CDP-Star luminescence, 30 min; hits give low values;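 active = at least twofold enzyme activation in any of six single-dose repeats, which the averaged readout prints as negative percent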
Active calls of the source: *. A selection: hits, their analogues and other compounds. The true share with any hit is near 0.72%.

Results for O=C(NCCCCNC(=O)c1ccccc1F)c1ccccc1F ?
hIAP act: 0.634; mIAP block: 8.6; hIAP block: 36.6*; mIAP activ: 0.914; hIAP act conf: 17.1

Results for O=C(CN1CCN(C(=O)N2CCCCC2)CC1)Nc1ccc(F)cc1 ?
bIAP act: 1; hIAP act: 2.27*; mIAP block: -9.3; hIAP block: -126.8; mIAP activ: 1.09; bIAP inhibitor: -3.7; hIAP act conf: -97.3*

How did COc1ccc(-c2oc3cccnc3c2-c2ccc(OC)nc2)cc1 do in these assays?
hIAP act: 0.966; mIAP block: 7.8; hIAP block: 3.4; mIAP activ: 0.922

What do the screens show for `Cc1ccc(C)c(NCC(=O)NNC(=S)Nc2ccccc2)c1`?
bIAP act: 1.2; hIAP act: 2.03*; mIAP block: 15.8; hIAP block: -103.0; mIAP activ: 0.842; bIAP inhibitor: -16.0; hIAP act conf: -38.7

How did Cc1cc(-c2ccc(C(C)C)c(S(=O)(=O)N3CCN(c4ccccn4)CC3)c2)on1 do in these assays?
hIAP act: 1.07; mIAP block: 3.3; hIAP block: -7.5; mIAP activ: 0.967

Results for Cn1c(/C(C#N)=C(\O)c2cc(Cl)sc2Cl)nc2ccccc21 ?
hIAP act: 0.787; mIAP block: 5.6; hIAP block: 21.3; mIAP activ: 0.944

What do the screens show for `O=c1cc(-c2ccccc2Cl)oc2c(NS(=O)(=O)c3ccccc3OC(F)(F)F)ccc(O)c12`?
hIAP act: 1.06; mIAP block: -7.7; hIAP block: -6.2; mIAP activ: 1.08

Results for O=C(NCCCO)c1ccc2nc(-c3ccco3)c(-c3ccco3)nc2c1 ?
bIAP act: 1.3; bIAP inhibitor: -25.2

What do the screens show for `CC(C)Oc1cccc(C(=O)Nc2ncn[nH]2)c1`?
hIAP act: 2.24*; mIAP block: 3.5; hIAP block: -123.8; mIAP activ: 0.965; hIAP act conf: 5.1

How did NC1=NC2(CCCCC2)N=C(Nc2ccc(F)cc2F)N1 do in these assays?
bIAP act: 1.3; hIAP act: 0.879; mIAP block: 0.9; hIAP block: 12.1; mIAP activ: 0.991; bIAP inhibitor: -25.8

Results for Cc1ccc(NC(=O)c2sc3ccccc3c2Cl)nc1 ?
bIAP act: 1; hIAP act: 2.1*; mIAP block: 1.6; hIAP block: -110.3; mIAP activ: 0.984; bIAP inhibitor: 0.8; hIAP act conf: -28.6

What do the screens show for `Nc1nc(-c2ccco2)cs1`?
bIAP act: 0.7; hIAP act: 0.847; mIAP block: 31.4; hIAP block: 15.3; mIAP activ: 0.686; bIAP inhibitor: 29.6

Results for COc1ccccc1C1CN(c2ccccc2)N=C1c1cccs1 (stereo unspecified) ?
bIAP act: 1.2; hIAP act: 0.403; mIAP block: -52.9; hIAP block: 59.7*; mIAP activ: 1.53; bIAP inhibitor: -24.6; hIAP act conf: -128.2*

How did CCOc1ccc(CN2CCC(n3nccc3NC(=O)CCCc3ccccc3)CC2)cc1 do in these assays?
hIAP act: 3.17*; mIAP block: -120.5; hIAP block: -217.0; mIAP activ: 2.21*; hIAP act conf: 1.4

How did CC(/C=N/NC(=O)CCn1nnc2ccccc21)=C\c1ccccc1 do in these assays?
bIAP act: 1.5; hIAP act: 0.647; mIAP block: 3.4; hIAP block: 35.3*; mIAP activ: 0.966; bIAP inhibitor: -51.8; hIAP act conf: -88.8*
